The record followed here is ChEMBL document CHEMBL4334455, “Synthesis of Usnic Acid Derivatives and Evaluation of Their Antiproliferative Activity against Cancer Cells” (J Nat Prod, 2019).

For experiment [1], the system named is MCF7. The experiment can be described thus: Induction of cytoplasmic vacuolization in human MCF7 cells at 8.7 uM after 24 to 48 hrs by TEM analysis. The class given is functional, cell-based. The method in brief: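 MCF-7 cells (2 × 10⁵) attached overnight, then exposed to 8.7 μM derivative or DMSO for 24 or 48 h at 37 °C. Fixed in ice-cold 2.5% fixative; ultrathin 45 nm sections stained with uranyl acetate and lead citrate, imaged by TEM at 1650×.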

Experiment [2] has as its system MCF7. The experiment is described as follows: Induction of vacuolization in human MCF7 cells assessed as increase in LAMP1 expression at 2.9 uM by Western blot analysis relative to control. It is filed as functional. A general note: Immunoblotting shows a protein as a band on a membrane.
In experiment [3] the test system is PC-3. The experiment is described as follows: Antiproliferative activity against human PC3 cells assessed as reduction in cell viability after 48 hrs by MTT assay. It is filed as functional, cell-based. The conditions noted are these: PC-3, 48 h. The method in brief:
(§1)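 Cells seeded at 4 × 10³/well for 24 h runs and for PC-3, or 2 × 10³/well for MCF-7 and HeLa 48 h runs, and attached overnight. Medium replaced with compound-containing medium for 24 or 48 h. MTT (4 mg mL⁻¹) added for the final 3 h, formazan dissolved in DMSO, absorbance read at 570 nm (reference 660 nm). IC₅₀ calculated from at least three independent experiments in duplicate, mean ± SE.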

Experiment [4] concerns MCF7. The experiment can be described thus: Induction of apoptosis in human MCF7 cells assessed as reduction in Bcl-2 expression at 2.9 uM after 24 hrs by immunoblot analysis relative to control. The class given is functional. The gist of the method:
(§2)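 Proteins run on SDS-PAGE, transferred to PVDF, blocked in 5% milk/PBS, primary antibody overnight at 4 °C (cleaved PARP, Bax, Bcl-2), secondary 1 h at room temperature. Reprobed for β-actin; densitometry corrected for loading.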

In experiment [5] the test system is HeLa. The experiment is described as follows: Cell cycle arrest in human HeLa cells assessed as reduction in cell population at G2/M phase at 2.9 to 8.7 uM after 24 hrs by propidium iodide staining based flow cytometric analysis. It is filed as functional. On the technique in general: In flow cytometry, cells or beads pass a laser one at a time.
Experiment [6] relates to MCF7. The experiment can be described thus: Antiproliferative activity against human MCF7 cells assessed as reduction in cell viability after 48 hrs by MTT assay. The class given is functional, cell-based. Conditions: Homo sapiens, MCF7, 48 h. The method in brief: as §1
For orientation: Tetrazolium assays rely on reduction of a dye to a coloured formazan, in cell work by metabolically active cells.

Experiment [7] has as its system MCF7. The experiment is described as follows: Induction of endocytosis in human MCF7 cells at 2.9 to 8.7 uM after 24 hrs by lucifer yellow staining based fluorescence microscopic analysis. It is filed as functional, cell-based. The gist of the method:
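MCF-7 cells treated 24 h with 2.9 or 8.7 μM derivative, stained with 75 μM Lucifer Yellow, washed, and examined by fluorescence microscopy at 1000×.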

In experiment [8] the test system is PC-3. The experiment can be described thus: Antiproliferative activity against human PC3 cells assessed as reduction in cell viability after 24 hrs by MTT assay. The class given is functional, cell-based. The conditions noted are these: PC-3, 24 h. The gist of the method:
as §1

Experiment [9] has as its system MCF7. The experiment can be described thus: Induction of cell cycle arrest in human MCF7 cells assessed as accumulation of cells at G0/G1 phase at 8.7 uM after 24 hrs by Propidium iodide staining based flow cytometric analysis (reference value: 47.8 +/- 0.42%). The class given is functional.
The test system of experiment [10] is MCF7. The experiment can be described thus: Antiproliferative activity against human MCF7 cells assessed as reduction in cell growth in presence of early autophagy inhibitor, wortmannin by MTT assay. It is filed as functional, cell-based.
For experiment [11], the system named is MCF7. The experiment is described as follows: Induction of apoptosis in human MCF7 cells assessed as increase in Bax level at 2.9 uM after 24 hrs by immunoblot analysis relative to control. The class given is functional. The method in brief: as §2
The subject of experiment [12] is HeLa. The experiment is described as follows: Antiproliferative activity against human HeLa cells assessed as reduction in cell viability after 24 hrs by MTT assay. It is filed as functional, cell-based. The gist of the method:
as §1

In experiment [13] the test system is MCF7. The experiment can be described thus: Induction of cell cycle arrest in human MCF7 cells assessed as accumulation of cells at G2/M phase at 2.9 uM after 24 hrs by Propidium iodide staining based flow cytometric analysis (reference value: 27 +/- 2.97%). The class given is functional.
Experiment [14] concerns MCF7. The experiment is described as follows: Antiproliferative activity against human MCF7 cells assessed as reduction in cell viability at 8.7 uM after 24 hrs in presence of 50 uM dynamin inhibitor, dynasore by MTT assay relative to control. The class given is functional, cell-based.
Experiment [15] concerns MCF7. The experiment is described as follows: Induction of vacuolization in human MCF7 cells at 8.7 uM after 24 hrs in presence of 10 uM Na+/H+ exchange inhibitor, amiloride by light microscopic analysis. The class given is functional, cell-based.
Experiment [16] relates to MCF7. The experiment can be described thus: Antiproliferative activity against human MCF7 cells assessed as reduction in cell viability at 8.7 uM after 24 hrs in presence of 10 uM Na+/H+ exchange inhibitor, amiloride by MTT assay. It is filed as functional, cell-based.

Active and inactive are the calls of the source. The rule behind the calls is not given here.

On to `CC(=O)c1c(O)c(C)c(O)c2c1OC1=Cc3onc(C)c3C(=O)[C@]12C`, for which the result in [1], in experiment [5], in experiment [7] and in [15] was Active. Further, the “fold change (FC)” value is given as 5.3 in experiment [2], 0.5 in experiment [4] and 1.3 in experiment [11]. In addition, the half-maximal inhibitory concentration (IC50) (usually the concentration that gives 50% inhibition) in experiment [3] was 3100 nM; in experiment [6] it was 2500 nM; in experiment [8], 3200 nM; in experiment [12], 1000 nM. The figures for the Activity in experiment [9] and in experiment [13] were 75.7% and 16.4%, respectively. Moreover, the inhibition entry in experiment [10], in experiment [14] and in experiment [16] was “Active” each time.

As to `CC(=O)c1c(O)c(C)c(O)c2c1OC1=Cc3onc(C)c3C(=O)C12C` (racemic), the result in [1], in [5], in [7] and in experiment [15] was Active. Further, the results for the “fold change (FC)” value in experiment [2], in [4] and in experiment [11] were 1.3, 0.6 and 1.02, respectively. Also, the IC50 is 2800 nM in experiment [3], 2900 nM in experiment [6], 3400 nM in [8] and 1000 nM in experiment [12]. Also, the figures for the Activity in experiment [9] and in [13] were 75.45% and 16.2%, respectively. Moreover, the inhibition result in experiment [10], in experiment [14] and in [16] was “Active” in each case.
